Experimental data published in paper PMC4511165 (Biochemistry, 2015).
Entries after “also recorded” stand apart in the source; their conditions may differ.

Tests used:
[1] = molecular target: MMP-3 (Homo sapiens, UniProt P08254); assay: Hydrolysis of Ac-pfTHP-1 by noncollagenolytic MMP-3; type: biochemical; conditions: data not shown
[2] = molecular target: T1, MMP-1 (Homo sapiens, UniProt P03956); assay: Hydrolysis of fluorogenic; type: biochemical; conditions: 30 °C; for hydrolysis of fluorogenic peptomer by MMP-1: FRET kinetic assay, TSB*Zn buffer
T1 sequence (P03956 100-469): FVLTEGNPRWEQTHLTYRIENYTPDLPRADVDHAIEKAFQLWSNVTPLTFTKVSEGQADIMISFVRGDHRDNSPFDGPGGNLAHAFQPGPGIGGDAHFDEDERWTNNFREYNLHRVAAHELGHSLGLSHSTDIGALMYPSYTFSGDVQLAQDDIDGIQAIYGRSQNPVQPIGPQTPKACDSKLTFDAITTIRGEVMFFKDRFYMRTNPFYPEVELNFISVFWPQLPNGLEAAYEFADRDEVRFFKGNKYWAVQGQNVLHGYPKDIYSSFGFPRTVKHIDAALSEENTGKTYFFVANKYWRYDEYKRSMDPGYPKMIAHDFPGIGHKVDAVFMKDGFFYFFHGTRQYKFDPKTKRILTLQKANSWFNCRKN
Summary of the method: (§1)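 Enzymes were activated with 1 mM […] at 37 °C for 60 min and diluted in TSB*Zn. The Mca/Dnp substrate was equilibrated in TSB at 4 °C for 24 h and quantified at 363 nm (εDnp 15900 M−1 cm−1). Twelve 1:1 dilutions were made from a 100 µM stock, and enzyme was added from a 100 nM 20× stock. Fluorescence was read every 8 s for 600 s at 30 °C, with a final read at 24 h. The 25 µM sample was analysed by HPLC for % cleavage; triplicate.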

[3] = molecular target: T2, MMP-14/MT1-MMP (ectodomain, soluble MT1-MMP) (Homo sapiens, UniProt P50281); assay: Hydrolysis of fluorogenic; type: biochemical
Summary of the method: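 Soluble ectodomain was activated with 0.1 equiv trypsin-3 for 1 h at 37 °C, quenched with AEBSF and diluted in TSB*Zn. The Mca/Dnp substrate was equilibrated in TSB at 4 °C for 24 h and quantified at 363 nm. Twelve 1:1 dilutions were made from a 100 µM stock, and enzyme was added from a 100 nM 20× stock. Fluorescence was read every 8 s for 600 s at 30 °C, with a final read at 24 h. The 25 µM sample was analysed by HPLC for % cleavage; triplicate.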

[4] = molecular target: T3, MMP-8 (Homo sapiens, UniProt P22894); assay: Hydrolysis of fluorogenic; type: biochemical; conditions: 30 °C; for hydrolysis of fluorogenic peptomer by MMP-8: FRET kinetic assay, TSB*Zn buffer
T3 sequence (P22894 101-467): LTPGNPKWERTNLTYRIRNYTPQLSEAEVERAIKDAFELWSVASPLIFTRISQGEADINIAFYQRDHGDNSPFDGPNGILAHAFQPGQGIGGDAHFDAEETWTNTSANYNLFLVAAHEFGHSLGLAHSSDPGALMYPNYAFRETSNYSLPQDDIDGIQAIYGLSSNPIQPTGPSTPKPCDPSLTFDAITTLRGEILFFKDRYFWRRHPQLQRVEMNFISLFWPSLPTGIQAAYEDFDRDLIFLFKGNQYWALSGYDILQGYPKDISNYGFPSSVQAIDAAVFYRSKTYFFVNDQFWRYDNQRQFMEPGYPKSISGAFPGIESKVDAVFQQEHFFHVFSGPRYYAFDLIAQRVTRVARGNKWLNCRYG
Summary of the method: as §1

[5] = molecular target: T4, MMP-13 (Homo sapiens, UniProt P45452); assay: Hydrolysis of fluorogenic; type: biochemical
Summary of the method: as §1

[6] = CD thermal transition; type: physicochemical; conditions: decrease relative to α1(I)772–786 THP
[7] = molecular target: T3, MMP-8; assay: HPLC-monitored hydrolysis of peptomeric THPs by MMP-8; type: biochemical; conditions: room temperature, 24 h; MALDI-TOF MS / HPLC of products
Summary of the method: (§2)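 Full-length human enzymes were activated with 1 mM […] for 60 min at 37 °C, then diluted to 100 nM in ice-cold TSB*Zn (Tris, NaCl, CaCl2, ZnCl2, Brij-35, pH 7.5). Substrates were pre-equilibrated in TSB at 4 °C for 24 h. Reactions used 20 nM enzyme at 1:1000 enzyme:substrate for 24 h at room temperature (some also at 37 °C). Reactions were quenched with 50 mM EDTA; triplicate RP-HPLC peak integration at 220 nm, with MALDI-TOF identifying products.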

[8] = molecular target: T1, MMP-1; assay: HPLC-monitored hydrolysis of peptomeric THPs by MMP-1; type: biochemical; conditions: room temperature, 24 h; MALDI-TOF MS / HPLC of products
Summary of the method: as §2

[9] = molecular target: T2, MMP-14/MT1-MMP (ectodomain, soluble MT1-MMP); assay: HPLC-monitored hydrolysis of peptomeric THPs by MT1-MMP; type: biochemical; conditions: room temperature, 24 h; MALDI-TOF MS / HPLC of products
Summary of the method: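 Soluble ectodomain was activated with 0.1 equiv trypsin-3 for 1 h at 37 °C. Trypsin was quenched with 100 equiv AEBSF for 15 min at room temperature, then the enzyme was diluted in cold TSB*Zn (pH 7.5). Substrates were pre-equilibrated in TSB at 4 °C for 24 h. Reactions used 20 nM enzyme at 1:1000 enzyme:substrate for 24 h at room temperature (some also at 37 °C). Reactions were quenched with 50 mM EDTA; triplicate RP-HPLC integration at 220 nm, MALDI-TOF for products.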

[10] = molecular target: T4, MMP-13; assay: HPLC-monitored hydrolysis of peptomeric THPs by MMP-13; type: biochemical; conditions: 24 h; for cleavage site, MMP-13: room temperature, MALDI-TOF MS / HPLC of products
Summary of the method: as §2

[11] = molecular target: T1, MMP-1; assay: Inhibition of MMP-1 by non-cleaved peptomers; type: biochemical; conditions: MS-1 up to 200 µM; concentration for MS-2 not given; data not shown
[12] = molecular target: T4, MMP-13; assay: Inhibition of MMP-13 by non-cleaved peptomers; type: biochemical; conditions: MS-1 up to 200 µM; concentration for MS-2 not given; data not shown
[13] = molecular target: T3, MMP-8; assay: Inhibition of MMP-8 by non-cleaved peptomers; type: biochemical; conditions: MS-1 up to 200 µM; concentration for MS-2 not given; data not shown
[14] = molecular target: MMP-14/MT1-MMP (Homo sapiens, UniProt P50281); assay: Inhibition of MT1-MMP by non-cleaved peptomers; type: biochemical; conditions: MS-1 up to 200 µM; concentration for MS-2 not given; data not shown
[15] = RP-HPLC, 25 µM peptomer, 24 h, data not shown
[16] = RP-HPLC, 25 µM peptomer, 30 °C, 24 h, data not shown

Chain of MMP-3 (P08254 100-477, species assumed): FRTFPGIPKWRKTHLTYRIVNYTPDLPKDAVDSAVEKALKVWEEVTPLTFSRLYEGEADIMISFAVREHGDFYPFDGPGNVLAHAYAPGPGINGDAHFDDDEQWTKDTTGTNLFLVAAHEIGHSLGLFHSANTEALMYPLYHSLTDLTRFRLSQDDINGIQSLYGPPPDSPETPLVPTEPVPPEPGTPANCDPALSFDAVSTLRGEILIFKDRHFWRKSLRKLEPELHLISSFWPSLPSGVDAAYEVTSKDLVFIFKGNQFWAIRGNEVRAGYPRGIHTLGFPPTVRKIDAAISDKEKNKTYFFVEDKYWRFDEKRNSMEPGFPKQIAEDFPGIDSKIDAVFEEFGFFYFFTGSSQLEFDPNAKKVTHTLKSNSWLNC

Tm lower than that of parent THP by [6] [°C]	cleavage site, MMP-8 [7]	cleavage site, MMP-1 [8]	cleavage site, MT1-MMP [9]	cleavage site, MMP-13 [10]	Substance	also measured
–	–	–	–	–	Ac-(GPO)4-GP-Lys(Mca)-G-Sar-AGQRGV-Lys(Dnp) G-NLeu-O(GPO)4-NH2 [Ac-pfTHP-1]	hydrolysis by MMP-3 [1]: not able to hydrolyze; hydrolysis of fluorogenic peptomer by MMP-1 [2]: unable to hydrolyze; hydrolysis by MMP-1 [2, 15]: < 1%; hydrolysis by MT1-MMP [3, 16]: 22%; cleavage sites of fluorogenic peptomer, MT1-MMP [3]: Gly781–Val782 and Arg780–Gly781 bonds; hydrolysis of fluorogenic peptomer by MMP-8 [4]: unable to hydrolyze; hydrolysis by MMP-8 [4, 15]: < 2%; hydrolysis by MMP-13 [5, 16]: 65%; cleavage site of fluorogenic peptomer, MMP-13 [5]: between Gly778 and Gln779
4	–	–	–	–	(GPO)4G-Sar-QGIAGQRGVVGLO(GPO)4-NH2 [MS-4]	–
20	between Sar775 and Ile776	between Sar775 and Ile776	between Sar775 and Ile776	between Sar775 and Ile776	(GPO)4GPQ-Sar-IAGQRGVVGLO(GPO)4-NH2 [MS-3]	–
13.5	between Sar775 and Ile776	between Sar775 and Ile776	between Sar775 and Ile776	between Sar775 and Ile776	(GPO)4GPQ-Sar-IAGQRGVVG-NLeu-GLO(GPO)4- NH2 [MS-9]	–
–	–	–	–	–	(GPO)4-GPQG-NIle-AGQRGVVGLO(GPO)4-NH2 [MS-1]	inhibition of MMP-1 [11]: No inhibition; inhibition of MMP-13 [12]: No inhibition; inhibition of MMP-8 [13]: No inhibition; inhibition of MT1-MMP [14]: No inhibition
–	–	–	–	–	(GPO)4GP-Lys(Mca)-G-Sar-AGQRGV-Lys(Dnp)-G- NLeu-O(GPO)4-NH2 [pfTHP-1]	hydrolysis of fluorogenic peptomer by MMP-1 [2]: unable to hydrolyze; cleavage sites of fluorogenic peptomer, MT1-MMP [3]: Gly781–Val782 and Arg780–Gly781 bonds; hydrolysis of fluorogenic peptomer by MMP-8 [4]: unable to hydrolyze; cleavage site of fluorogenic peptomer, MMP-13 [5]: between Gly778 and Gln779
–	Gly775–Ile776 bond	Gly775–Ile776 bond	Gly775–Ile776 bond	Gly775–Ile776 bond	(GPO)4GPQGIAGQRGVVG-NLeu-O(GPO)4-NH2 [MS-7]	difference in MMP-13 hydrolysis versus parent THP ([10]; 37 °C, RP-HPLC, peptomer better substrate than parent THP): 2 fold

Substance	Tm lower than that of parent THP by [6] [°C]	cleavage site, MMP-8 [7]	cleavage site, MMP-1 [8]	cleavage site, MT1-MMP [9]	cleavage site, MMP-13 [10]	also measured
(GPO)4GPQGWAGQRGVVG-NLeu-O(GPO)4-NH2 [MS-10]	–	Gly775-Trp776 bond	–	Gly775-Trp776 bond; also recorded: occurring at several bonds	Gly775-Trp776 bond	–
